According to ChEMBL document CHEMBL2311288, “Discovery of liver-targeted inhibitors of stearoyl-CoA desaturase (SCD1)” (Bioorg Med Chem Lett, 2013):

Assays:
Acyl-CoA desaturase 1 [1] = target: T1, Acyl-CoA desaturase 1 (Rattus norvegicus, UniProt P07308); test: Inhibition of rat SCD1 by rat microsomal assay
T1 sequence (P07308 whole entry): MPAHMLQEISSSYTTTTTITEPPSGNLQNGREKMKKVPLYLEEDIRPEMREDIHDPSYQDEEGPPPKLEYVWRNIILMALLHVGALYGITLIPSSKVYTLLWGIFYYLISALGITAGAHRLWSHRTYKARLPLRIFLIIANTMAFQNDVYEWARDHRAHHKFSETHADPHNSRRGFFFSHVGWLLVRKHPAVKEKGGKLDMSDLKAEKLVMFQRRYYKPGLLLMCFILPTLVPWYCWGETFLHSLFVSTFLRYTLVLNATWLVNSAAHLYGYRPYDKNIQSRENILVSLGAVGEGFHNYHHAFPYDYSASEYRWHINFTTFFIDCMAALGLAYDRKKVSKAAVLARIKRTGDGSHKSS
In short: (§1)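 Microsomal desaturase activity was measured in 100 mM Tris HCl pH 7.3 with 2 mM NADH and [9,10-3H]stearoyl-CoA for 15 min at room temperature. The reaction was stopped on ice with trichloroacetic acid, then passed through activated charcoal, and tritium in the filtrate was counted. Compounds were tested in 2% DMSO final. Percent inhibition = (total−sample)/(total−blank)×100, with the blank set by 10⁻⁴ M of a standard inhibitor.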

Rattus norvegicus = test: AUC in rat at 10 mg/kg; assay type: ADME, organism-based, Plasma; design: dose 10 mg/kg; conditions: in vivo
In short: (§2)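 Rats were given a single 10 mg/kg dose. Plasma exposure (AUC, Cmax) was determined, and drug concentrations in plasma, brain and liver were measured at 6 h post-dose. The liver/plasma ratio was taken from the 6 h levels.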

[2] = Drug level in liver in rat at 10 mg/kg measured after 6 hrs; assay type: ADME, organism-based; design: dose 10 mg/kg; conditions: read-out: Drug uptake; in short: as §2
[3] = Cmax in rat at 10 mg/kg; assay type: ADME, organism-based; design: dose 10 mg/kg; conditions: in vivo; in short: as §2
[4] = Ratio of drug level in liver to plasma of rat at 10 mg/kg measured after 6 hrs; assay type: ADME, organism-based; design: dose 10 mg/kg; in short: as §2
[5] = Plasma concentration in rat at 10 mg/kg measured after 6 hrs; assay type: ADME, organism-based; design: dose 10 mg/kg; in short: as §2
Acyl-CoA desaturase 1 [6] = target: T2, Acyl-CoA desaturase 1 (Mus musculus, UniProt P13516); test: Inhibition of mouse SCD1; in short: as §1
T2 sequence (P13516 whole entry): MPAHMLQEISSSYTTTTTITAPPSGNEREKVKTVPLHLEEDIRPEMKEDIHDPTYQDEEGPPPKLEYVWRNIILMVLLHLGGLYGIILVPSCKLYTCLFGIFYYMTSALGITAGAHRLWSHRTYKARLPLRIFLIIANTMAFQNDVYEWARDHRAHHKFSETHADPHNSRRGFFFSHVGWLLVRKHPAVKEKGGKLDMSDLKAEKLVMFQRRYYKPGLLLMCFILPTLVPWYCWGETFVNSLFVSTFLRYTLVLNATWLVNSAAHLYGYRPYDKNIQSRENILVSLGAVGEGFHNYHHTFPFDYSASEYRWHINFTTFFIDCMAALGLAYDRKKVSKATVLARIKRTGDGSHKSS

Row | Compound | IC50 (Acyl-CoA desaturase 1 [1]) [nM] | also measured
1 | CC(=O)NCC(=O)N1CCC2(CC1)CCN(Cc1ccc(F)cc1)c1ccccc1O2 | 460 | 
2 | O=C(NCCC1CC1)c1ccc(N2CCC3(CC2)CCN(Cc2cccc(C(F)(F)F)c2)c2ccccc2O3)cc1 | 2200 | 
3 | O=C(NCC(=O)N1CCC2(CC1)CCN(Cc1cccc(C(F)(F)F)c1)c1ccccc1O2)c1ccco1 | 380 | 
4 | CC(=O)NCC(=O)N1CCC2(CC1)CCN(Cc1ccccc1Cl)c1ccccc1O2 | 1200 | 
5 | O=C(NCCC1CC1)c1ccc(N2CCC3(CC2)CCN(Cc2cccc(C(F)(F)F)c2)c2ccccc2O3)nn1 | 4 | AUC (Rattus norvegicus): 105 ng·h/g; concentration at 6 h [2]: < 10 ng/g; Cmax [3]: 209 ng/g
6 | CC(=O)NCC(=O)N1CCC2(CC1)CCN(Cc1cccc(OC(F)(F)F)c1)c1ccccc1O2 | 680 | 
7 | Fc1cccc2c1CCC1(CCN(c3ccc(-c4nnc(Cc5cccnc5)o4)nn3)CC1)O2 | 2 | 
8 | CCCNC(=O)c1ccc(N2CCC3(CC2)CCN(Cc2cccc(C(F)(F)F)c2)c2ccccc2O3)nn1 | 130 | 
9 | O=C(O)Cn1nnc(-c2cc(N3CCC(Oc4ccccc4C(F)(F)F)CC3)no2)n1 | 3 | 
10 | CC(C)(C)c1ccc(CN2CCC3(CCN(C(=O)CNC(=O)c4cccnc4)CC3)Oc3ccccc32)cc1 | 1500 | AUC (Rattus norvegicus): 341 ng·h/g; concentration at 6 h [2]: 232 ng/g; Kp at 6 h [4]: 13; Cmax [3]: 169 ng/g; concentration at 6 h [5]: 18 ng/g
11 | CC(=O)NCC(=O)N1CCC2(CC1)CCN(Cc1ccc(C(C)(C)C)cc1)c1ccccc1O2 | 17 | AUC (Rattus norvegicus): 3464 ng·h/g; concentration at 6 h [2]: 2670 ng/g; Kp at 6 h [4]: 13; Cmax [3]: 1100 ng/g; concentration at 6 h [5]: 210 ng/g
12 | N#Cc1cnc(N2CCC3(CC2)CCN(Cc2cccc(C(F)(F)F)c2)c2ccccc2O3)s1 | 1 | AUC (Rattus norvegicus): 383 ng·h/g; concentration at 6 h [2]: 1510 ng/g; Kp at 6 h [4]: 20; Cmax [3]: 105 ng/g; concentration at 6 h [5]: 72 ng/g
13 | CC(=O)NCC(=O)N1CCC2(CC1)CCN(c1ccccc1)c1ccccc1O2 | > 10000 | 
14 | COc1ccccc1CN1CCC2(CCN(C(=O)CNC(C)=O)CC2)Oc2ccccc21 | 2900 | 
15 | CC(C)(C)c1ccc(CN2CCC3(CCN(c4ccc(C(=O)NCCC5CC5)nn4)CC3)Oc3ccccc32)cc1 | 40 | 
16 | COc1ccc(C(F)(F)F)c(C(=O)N2CCN(c3ccc(C(=O)NCCCc4ccccc4)cn3)CC2)c1 | 100 | 
17 | CCCN1CCC2(CCN(C(=O)CNC(C)=O)CC2)Oc2ccccc21 | > 10000 | 
18 | CC(=O)NCC(=O)N1CCC2(CC1)CCN(Cc1cccc(C(F)(F)F)c1)c1ccccc1O2 | 32 | 
19 | Cc1c(C(=O)Nc2ccn(C)n2)ncn1Cc1cccc(C(F)(F)F)c1 | 11.7 | 
20 | O=C(NCCC1CC1)c1cnc(N2CCC3(CC2)CCN(Cc2cccc(C(F)(F)F)c2)c2ccccc2O3)s1 | 930 | 
21 | CC(=O)NCC(=O)N1CCC2(CC1)CCN(CCC(C)C)c1ccccc1O2 |  | IC50 (Acyl-CoA desaturase 1 [6]): 6400 nM
22 | CC(C)(C)c1ccc(CN2CCC3(CCN(C(=O)CNC(=O)c4ccco4)CC3)Oc3ccccc32)cc1 | 19 | 
23 | CC(=O)NCC(=O)N1CCC2(CC1)CCN(Cc1ccccc1)c1ccccc1O2 | 1200 | 
